Consider 20 compounds from ChEMBL document CHEMBL1140167, “Meroditerpenoids from the brown alga Sargassum siliquastrum” (J Nat Prod, 2008).

Broadly, the IC50 is the concentration that gives 50% inhibition. High values mean lower potency, low ones higher potency.

Test [1] in a line: Inhibition of Staphylococcus aureus sortase A.
Test [2] deals with Radical scavenging activity. The test is described as follows: Antioxidant activity assessed as DPPH radical scavenging activity. Format: functional. The method, boiled down:
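DPPH radical-scavenging test; activity expressed as RC50, reported in µg/mL.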

The target in the next test is Isocitrate lyase (Candida albicans, UniProt Q9P8Q7). The experiment in a line: Inhibition of Candida albicans isocitrate lyase.
Isocitrate lyase, sequence (Q9P8Q7 whole entry): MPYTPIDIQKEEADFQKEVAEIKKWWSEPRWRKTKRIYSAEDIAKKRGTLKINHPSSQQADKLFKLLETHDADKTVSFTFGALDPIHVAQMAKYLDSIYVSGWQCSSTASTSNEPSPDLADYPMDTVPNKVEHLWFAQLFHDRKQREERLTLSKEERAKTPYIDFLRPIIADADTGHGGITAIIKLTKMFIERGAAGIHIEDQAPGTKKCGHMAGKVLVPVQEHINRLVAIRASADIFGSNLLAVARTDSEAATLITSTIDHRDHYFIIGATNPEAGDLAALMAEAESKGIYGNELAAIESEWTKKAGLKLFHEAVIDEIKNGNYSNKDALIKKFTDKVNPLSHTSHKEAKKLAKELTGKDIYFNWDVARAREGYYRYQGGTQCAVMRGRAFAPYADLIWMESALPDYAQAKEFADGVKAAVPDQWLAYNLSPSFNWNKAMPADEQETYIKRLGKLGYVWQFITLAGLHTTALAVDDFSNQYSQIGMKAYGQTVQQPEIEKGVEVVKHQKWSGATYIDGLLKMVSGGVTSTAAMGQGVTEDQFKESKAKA

≈ marks a conversion by molar mass, not a printed value. Some results are limits rather than exact numbers.

With `C=CC(C)(CC/C=C(\C)CCCC(C)C(=O)[C@H](O)C=C(C)C)Oc1ccc(O)cc1CC(=O)OC` (some centres not stated) [NAHOCOL A1], in test [1], the half-maximal inhibitory concentration (IC50) was > 200 µg/mL. In test [2], the RC50 is 12.7 µg/mL.
`COC(=O)Cc1cc(O)cc(C/C=C(\C)CC/C=C(\C)CC/C=C(\C)C(=O)[C@@H](O)C=C(C)C)c1O` yielded an IC50 in test [1] of 23 µg/mL (≈ 47.5 µM). Also, in test [2], the RC50 worked out at 0.31 µg/mL.
For `C=CC(C)(CC/C=C(\C)CCCC(C)C(O)C(=O)C=C(C)C)Oc1ccc(O)cc1CC(=O)OC` (configuration not stated), in that order: > 200 µg/mL and 9.12 µg/mL.
For `C=CC(C)(CC/C=C(\C)CCCC(C)[C@@H](O)C(=O)C=C(C)C)Oc1ccc(O)cc1CC(=O)OC` (some centres not stated), in that order: > 200 µg/mL and 17.2 µg/mL.
For `C=CC(C)(CC/C=C(\C)CCCC(C)C(=O)[C@@H](O)C=C(C)C)Oc1ccc(O)cc1CC(=O)OC` (some centres not stated) [NAHOCOL A], in that order: > 200 µg/mL and 11.3 µg/mL.
On to `C=CC(C)(CC/C=C(\C)CC/C=C(\C)C(=O)[C@@H](O)C=C(C)C)Oc1ccc(O)cc1CC(=O)OC` (some centres not stated), for which the half-maximal inhibitory concentration (IC50) is > 200 µg/mL in test [1] and 103 µM at Isocitrate lyase. Also, the RC50 in test [2] stood at 12.6 µg/mL.
In the case of `C=CC(C)(CC/C=C(\C)CC/C=C(\C)[C@@H](O)[C@@H](O)C=C(C)C)Oc1ccc(O)cc1CC(=O)OC` (some centres not stated) [NAHOCOL D1], the IC50 in test [1] is > 200 µg/mL. Further, in test [2], the RC50 turned out to be 18.5 µg/mL.
For `C=CC(C)(CC/C=C(\C)CC/C=C(\C)[C@@H](O)[C@H](O)C=C(C)C)Oc1ccc(O)cc1CC(=O)OC` (some centres not stated) [NAHOCOL D2], in that order: > 200 µg/mL and 12.4 µg/mL.
On to `CC(C)=CCC/C(=C/CC/C(C)=C/CC/C(C)=C/Cc1cc(O)cc(C)c1O)C(=O)O` [SARGAHYDROQUINOIC ACID], for which the results for the IC50 (in test [1]; against Isocitrate lyase) were > 200 µg/mL and 117 µM, respectively. Moreover, the RC50 in test [2] stood at 0.17 µg/mL.
In test [1], `COC(=O)Cc1cc(O)cc(C/C=C(/C)CC/C=C(\C)CC/C=C(\C)C(=O)[C@@H](O)C=C(C)C)c1O` showed an IC50 of 23 µg/mL (≈ 47.5 µM). Moreover, the RC50 in test [2] came out at 0.33 µg/mL.
For `COC(=O)Cc1cc(O)cc(C/C=C(/C)CCC(=O)C(C)CC/C=C(\C)C[C@H](O)C=C(C)C)c1O` (some centres not stated), in that order: 23 µg/mL (≈ 47.3 µM) and 0.1 µg/mL.
`C=CC(C)(CC/C=C(\C)CC/C=C(/C)[C@H](O)C(=O)C=C(C)C)Oc1ccc(O)cc1CC(=O)OC` (some centres not stated): the half-inhibitory concentration (IC50) is > 200 µg/mL in test [1] and 103 µM against Isocitrate lyase. In test [2], the RC50 turned out to be 23.2 µg/mL.
In test [1], `COC(=O)Cc1cc(O)cc(C/C=C(/C)CC/C=C(\C)CC/C=C(\C)[C@@H](O)[C@@H](O)C=C(C)C)c1O` [ISONAHOCOL D1] had an IC50 of 23 µg/mL (≈ 47.3 µM). In addition, in test [2], the RC50 came to 0.13 µg/mL.
For `COC(=O)Cc1cc(O)cc(C/C=C(\C)CC/C=C(\C)CCCC(C)C(=O)[C@@H](O)C=C(C)C)c1O` (some centres not stated), in that order: 23 µg/mL (≈ 47.3 µM) and 0.3 µg/mL.
With `COC(=O)Cc1cc(O)cc(C/C=C(\C)CC/C=C(\C)CC/C=C(\C)[C@@H](O)[C@@H](O)C=C(C)C)c1O` [ISONAHOCOL D2], in test [1], the half-inhibitory concentration (IC50) came to 23 µg/mL (≈ 47.3 µM). Moreover, in test [2], the RC50 came to 0.12 µg/mL.
As to `C=CC(C)(CC/C=C(\C)CCCC(C)C(O)/C=C/C(=C)C)Oc1ccc(O)cc1CC(=O)OC` (configuration not stated), the values for the IC50 (in test [1]; at Isocitrate lyase) were > 200 µg/mL and 106 µM, respectively. Moreover, in test [2], the RC50 is 12.4 µg/mL.
Regarding `C=CC(C)(CC/C=C(\C)C[C@@H]1C=C(C)C(=O)[C@H]1C=C(C)C)Oc1ccc(O)cc1CC(=O)OC` (some centres not stated), the IC50 in test [1] is > 200 µg/mL; against Isocitrate lyase it was 107 µM. Besides, in test [2], the RC50 stood at 11.7 µg/mL.
In the case of `COC(=O)CC1(C/C=C(\C)CC/C=C(\C)CC/C=C(\C)[C@@H](O)[C@@H](O)C=C(C)C)CC(=O)C=CC1=O` (some centres not stated), the IC50 in test [1] amounted to 23 µg/mL (≈ 47.3 µM). The RC50 in test [2] was > 300 µg/mL.
With `C=CC(C)(CC/C=C(\C)CC/C=C(\C)[C@H](O)C(=O)C=C(C)C)Oc1ccc(O)cc1CC(=O)OC` (some centres not stated), the IC50 was > 200 µg/mL in test [1] and 103 µM on Isocitrate lyase. For the same compound, the RC50 in test [2] was 14.7 µg/mL.
In the same order, the values of `CC(C)=CC(O)C(=O)/C(C)=C/CC/C(C)=C/CCC(C)(O)CCc1cc(O)cc(C)c1O` (configuration not stated) are > 200 µg/mL, 112 µM and 0.24 µg/mL.
